Series [1] concerns HT-29. Briefly: Cytotoxicity against human HT-29 cells assessed as cell viability after 48 hrs by alamar blue assay. The series is classed as functional, cell-based. The conditions noted are these: for IC50: HT-29, 48 h. Summed up: (§1)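 Alamar Blue viability assay on the human cell line named (origins given: HT-29 colorectal adenocarcinoma, HepG2 hepatocellular carcinoma, LAMA-84 myeloid leukemia, A549 lung adenocarcinoma, PC3 prostate metastasis, MCF-7 breast adenocarcinoma, ARPE-19 retinal pigment epithelium, BJ skin fibroblast). Exposure was 48 h. Sterol stocks were made in DMSO. IC50 is the concentration inhibiting 50% of cellular growth, given as the mean of at least three separate experiments.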
On the technique in general: The colour change of resazurin is a common sign of viable cells or microbes.

The nature of series [2]: Cytotoxicity against human ARPE19 cells assessed as inhibition of cell growth after 96 hrs by alamar blue assay. The series is classed as cell-based. The conditions noted are these: ARPE-19, 96 h. Summed up: (§2)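 HT-29 and ARPE-19 cells exposed for 96 h. ARPE-19 seeded at 5 10^3 cells/well for this period. Sterol stocks in DMSO. Viability by Alamar Blue. IC50 is the concentration inhibiting 50% of cellular growth, mean of at least three separate experiments.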

Series [3] in a line: Cytotoxicity against human ARPE19 cells assessed as cell viability after 48 hrs by alamar blue assay. The series is classed as cell-based, ARPE-19. The conditions noted are these: for IC50: Homo sapiens, ARPE-19, 48 h. Summed up: as §1
Series [4] has as its system HT-29. Description: Cytotoxicity against human HT-29 cells assessed as inhibition of cell growth after 96 hrs by alamar blue assay. The series is classed as functional, cell-based. The conditions noted are these: HT-29, 96 h. The gist of the method: as §2
The subject of series [5] is HT-29. Briefly: Selectivity index, ratio of IC50 for human ARPE19 cells to IC50 for human HT-29 cells. The series is classed as functional.
The test system of series [6] is PC-3. Briefly: Cytotoxicity against human PC3 cells assessed as cell viability after 48 hrs by alamar blue assay. The series is classed as functional, cell-based. The conditions noted are these: for IC50: PC-3, 48 h. The gist of the method: as §1
The test system of series [7] is LAMA-84. Description: Cytotoxicity against human LAMA-84 cells assessed as cell viability after 48 hrs by alamar blue assay. The series is classed as functional, cell-based. The conditions noted are these: for IC50: LAMA-84, 48 h. The gist of the method:
as §1

Series [8] has as its system MCF7. Briefly: Cytotoxicity against human MCF7 cells assessed as cell viability after 48 hrs by alamar blue assay. The series is classed as functional, cell-based. The conditions noted are these: for IC50: MCF7, 48 h. Summed up:
as §1

Series [9] has as its system BJ. Description: Cytotoxicity against human BJ cells assessed as cell viability after 48 hrs by alamar blue assay. The series is classed as cell-based. The conditions noted are these: for IC50: Homo sapiens, BJ. Summed up:
as §1

Series [10] relates to HepG2. Description: Cytotoxicity against human HepG2 cells assessed as cell viability after 48 hrs by alamar blue assay. The conditions noted are these: for IC50: HepG2, 48 h. The series is classed as functional, cell-based. Summed up: as §1
Series [11] relates to SH-SY5Y. Description: Cytotoxicity against human SH-SY5Y cells assessed as cell viability after 48 hrs by alamar blue assay. The series is classed as functional, cell-based. The gist of the method:
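SH-SY5Y cells grown in DMEM/F12 (1:1) with L-glutamine, 10% heat-inactivated FBS, 100 units/mL penicillin and 0.1 mg/mL streptomycin, pH 7.4. Seeded at 5 10^3 cells/well and exposed to the sterols (DMSO stocks) for 48 h. Alamar Blue read-out. IC50 is the concentration inhibiting 50% of growth, mean of at least three separate experiments.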

In series [12] the test system is A549. Description: Cytotoxicity against human A549 cells assessed as cell viability after 48 hrs by alamar blue assay. The series is classed as functional, cell-based. The conditions noted are these: for IC50: A549, 48 h. Summed up:
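Alamar Blue viability assay on the human cell line named (origins given: HT-29 colorectal adenocarcinoma, HepG2 hepatocellular carcinoma, LAMA-84 myeloid leukemia, A549 lung adenocarcinoma, PC3 prostate metastasis, MCF-7 breast adenocarcinoma, ARPE-19 retinal pigment epithelium, BJ skin fibroblast). Exposure was 48 h. Sterol stocks were made in DMSO.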

Here are results for 9 molecules from ChEMBL document CHEMBL1821637, “Selective cytotoxicity of oxysterols through structural modulation on rings A and B. Synthesis, in vitro evaluation, and SAR” (J Med Chem, 2011).

For orientation: IC50 means the point on the concentration scale where inhibition reaches its midpoint.

In the case of `CC(=O)O[C@H]1CC[C@]2(C)[C@H]3CC[C@]4(C)[C@@H]([C@H](C)CCCC(C)C)CC[C@H]4[C@@H]3CC[C@@]2(O)[C@H]1O`, the IC50 amounted to 18.6 µM in series [1], 21.8 µM in series [2], 32.5 µM in series [3] and 17.7 µM in [4]. Moreover, the “Ratio IC50” value in series [5] was 1.75.

As for `CC(=O)O[C@@H]1C[C@H]2[C@@H]3CC[C@H]([C@H](C)CCCC(C)C)[C@@]3(C)CC[C@@H]2[C@@]2(C)CC[C@H](O)C[C@]12O`, the IC50 is 6.8 µM in [1]; 13.2 µM in [6]; 3.9 µM in series [7]; 17.9 µM in [3]; 6.6 µM in series [4]; 11 µM in series [8]. For the same molecule, the IC50 in [9] is 13.4 µM; in series [10] it was 11.9 µM; in series [11], 12.2 µM; in series [12], 13.3 µM. Further, the “Ratio IC50” value in series [5] is given as 2.58.

As to `CC(=O)O[C@H]1CC[C@]2(C)[C@H]3CC[C@]4(C)[C@@H]([C@H](C)CCCC(C)C)CC[C@H]4[C@@H]3C[C@@H](OC(C)=O)[C@@]2(O)C1`, the IC50 in series [1] was 43.1 µM; in [2], 35.4 µM; in series [3], 64.1 µM; in series [4], 25.3 µM. Moreover, the “Ratio IC50” value in series [5] amounted to 1.49.

As for `CC(=O)O[C@H]1CC[C@]2(C)[C@H]3CC[C@]4(C)[C@@H]([C@H](C)CCCC(C)C)CC[C@H]4[C@@H]3C[C@@H](O)[C@@]2(O)C1`, the concentration for half-maximal inhibition (IC50) in [2] was 53 µM; in series [3], greater than 60 µM. Also, the “Ratio IC50” value in series [5] is greater than 3.09.

For `CC(=O)O[C@H]1CC[C@@]2(C)C(=C[C@H](O)[C@H]3[C@@H]4CC[C@H]([C@H](C)CCCC(C)C)[C@@]4(C)CC[C@@H]32)C1`, the half-inhibitory concentration (IC50) in series [2] worked out at 23.6 µM; in series [3], 46.5 µM; in series [4], 12.4 µM. In addition, the “Ratio IC50” value in [5] turned out to be 1.58.

With `CC(=O)O[C@H]1[C@@H](O)CC[C@]2(C)[C@H]3CC[C@]4(C)[C@@H]([C@H](C)CCCC(C)C)CC[C@H]4[C@@H]3CC[C@@]12O`, the IC50 in [1] was found to be 15.2 µM; in [2] it was 22.3 µM; in series [3] it was 37.4 µM; in [4], 18.7 µM. Moreover, in [5], the “Ratio IC50” value is 2.46.

Regarding `CC(=O)O[C@H]1CC[C@]2(C)[C@H]3CC[C@]4(C)[C@@H]([C@H](C)CCCC(C)C)CC[C@H]4[C@@H]3[C@@H](OC(C)=O)[C@@H](O)[C@@]2(O)C1`, the IC50 was 20.1 µM in series [1], 19.5 µM in series [2], 29 µM in [3] and 16.6 µM in series [4]. For the same molecule, in series [5], the “Ratio IC50” value was determined as 1.44.

For the molecule `CC(=O)O[C@@H]1[C@H]2[C@@H]3CC[C@H]([C@H](C)CCCC(C)C)[C@@]3(C)CC[C@@H]2[C@@]2(C)CC[C@H](O)C[C@]2(O)[C@@H]1OC(C)=O`, the inhibition result in series [1], in series [6], in [7], in [8], in series [10] and in [11] was “Dose-dependent effect” throughout. Besides, the inhibition entry in series [12] is “Dose-dependent effect”. Besides, the 50% inhibitory concentration (IC50) in series [1] worked out at 13.1 µM; in [6], 10.3 µM; in series [7], 6.4 µM; in series [3], 11.2 µM; in [4], 14.9 µM; in series [8], 13.2 µM. In addition, the concentration for half-maximal inhibition (IC50) in [9] turned out to be 10.2 µM; in series [10], 11.7 µM; in series [11] it was 13.8 µM; in [12], 13.9 µM. Moreover, the Activity entry in series [3] (human, arpe-19, 48 h) is recorded as “Toxic”; in series [9] (human, bj) it was “Toxic”. Besides, the “Ratio IC50” value in series [5] is on record as 0.85.

Consider `CC(=O)O[C@H]1CC[C@]2(C)[C@H]3CC[C@]4(C)[C@@H]([C@H](C)CCCC(C)C)CC[C@H]4[C@@H]3[C@@H](O)[C@@H](O)[C@@]2(O)C1`, for which the IC50 in series [1] is 18.8 µM; in series [2] it was 23.8 µM; in series [3], 30.5 µM; in series [4] it was 14.7 µM. Besides, the “Ratio IC50” value in series [5] is on record as 1.62.
